# Hit rate of the full screen: of about 30,000 compounds, about 80 (0.3%) were called active. The sample holds actives, similar compounds and a random draw of the others, so the mix is not that of the screen.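 How the source made its calls: active means mutant and wild-type yeast strains alike exhibit over 30% growth inhibition; inconclusive means a strain exceeds 50% while the second remains under 30%; inactive means the rest.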
# Assay: yeast growth toxicity, wild-type and mutant, primary screen, cytotoxicity control for eIF2B function restoration project, wild-type and eIF2Bepsilon R284H mutant, A595 (AID 685);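 further: 0% = untreated cell controls and 100% = YPD media blanks without cells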
# Conditions: A595 turbidity, 16 h, stronger effect = higher value, screened at 25 µM (by protocol)
# How it was run: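 Schedule: 16 h growth with compound, 30 °C. System: yeast, wild-type or eIF2Bepsilon-R284H mutant. Doses: one dose, 25 µM compound[…]. Buffer or medium: YPD. Signal: turbidity measured as absorbance at 595 nm. Read-out basis: growth inhibition (%) versus cell controls and blanks.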
# [1] = S. cerevisiae eIF2Bepsilon-R284H mutant growth
SMILES,growth inhibition [1] [%],growth inhibition (S. cerevisiae wild-type growth)
CC(OC(=O)CN1C(=O)C2CCCCC2C1=O)C(=O)Nc1ncc(Cl)cc1Cl (stereo not given),15.2,19.3% (inactive)
Cc1ccc(-c2cc(C(=O)NCC3CCCO3)c3ccccc3n2)o1 (stereo not given),-6.45,6.79% (inactive)
N#Cc1c(/N=C/N2CCCC2)oc(-c2ccccc2)c1-c1ccccc1,7.69,-15.7% (inactive)
O=C(N/N=C/c1ccc(O)cc1)/C(=C/c1ccc([N+](=O)[O-])cc1)NC(=O)c1ccccc1,15,5% (inactive)
C=CCc1ccc(OCCOc2cccc(/C=N/n3cnnc3)c2)c(OC)c1,-40.9,5% (inactive)
Cc1ccc(N(CC(=O)Nc2cccc(N(C)S(C)(=O)=O)c2)S(C)(=O)=O)cc1,16.1,8.21% (inactive)
COC(=O)c1ccccc1NC(=O)CN(Cc1ccc(Cl)cc1)S(C)(=O)=O,6.98,4.14% (inactive)
COc1cccc(N2CC(C(=O)Nc3c(C)cccc3C)CC2=O)c1 (stereo not given),-17.4,-10.6% (inactive)
C/C(=N\NC(=O)c1nc(C)cc(C)n1)c1ccccc1,24.3,15.2% (inactive)
CCc1cc(Br)ccc1NC(=O)C1CCCO1 (stereo not given),18.5,-7.78% (inactive)
CCC(=O)N(Cc1ccccc1)c1ccccn1,15,1.54% (inactive)
CCCCN(CC)CCNC(=O)c1[nH]c(C)c(C(C)=O)c1C,17.6,11.2% (inactive)
COc1cc(S(=O)(=O)N(Cc2cccs2)C2CC2)ccc1-n1cnnn1,-4.17,13% (inactive)
CCOc1ccc(NC(=O)CCS(=O)(=O)c2ccc3c(c2)CCCN3C(=O)CC)cc1,13.5,10.8% (inactive)
O=S(=O)(NCCOc1cccc2cccnc12)c1ccc(F)cc1,0,-11.7% (inactive)
COC(=O)C1CCN(CC(N)=O)CC1,17.5,20.8% (inactive)
O=C(CN1CCSCC1)N/N=C/c1ccc(F)cc1,17.5,10% (inactive)
Cc1[nH][nH]c(=O)c1C(c1ccc(-c2ccc(Cl)cc2)o1)c1c(C)[nH][nH]c1=O,63,75.8% (active)
O=C(c1ccc(Cl)c(Cl)c1)N1CCCC1,8.89,28.3% (inactive)
Cc1[nH][nH]c(=O)c1N=Nc1ccccc1,8.33,25.8% (inactive)
CCCCN1C(=O)/C(=C2/C=CC=CN2C)SC1=S,18.9,21.5% (inactive)
CCn1nccc1C(=O)Nc1ccc(Cl)c(Cl)c1,-8.33,12.8% (inactive)
CC(C)CC(=O)Nc1cc(C(F)(F)F)ccc1N1CCOCC1,10.5,18.6% (inactive)
Cc1cccc(NC(=O)C2CCCN2S(=O)(=O)c2ccc(F)cc2)c1C (stereo not given),13.8,9.79% (inactive)
COc1ccc(CN(Cc2ccco2)S(=O)(=O)c2ccc(S(=O)(=O)N3CCCC3)cc2)cc1,-2.56,16.6% (inactive)
O=C1CC(Sc2ncn[nH]2)C(=O)N1c1ccccc1 (stereo not given),56.8,43.7% (active)
Cc1ccc(OCC(=O)Nn2cnc3ccccc32)cc1,-33.3,-14% (inactive)
CN1C(=O)C(CC(N)=O)N(NC(=O)c2ccc(Cl)cc2)C1=S (stereo not given),9.52,33.8% (inactive)

SMILES,growth inhibition [1] [%],growth inhibition (S. cerevisiae wild-type growth)
CCCc1nc2sc3c(c2c(=O)n1NC(=O)CCCl)CCCC3,9.3,-7.93% (inactive)
Cn1c(Cn2nnc3ccccc32)nnc1SCC(=O)c1ccccc1F,16.2,4.07% (inactive)
Cc1ccc(S(=O)(=O)N2CCN(S(=O)(=O)N3CCOCC3)CC2)cc1,-11.9,10.3% (inactive)
CC1CC2=C(CC1/C=N/NC(N)=S)C(C)(C)CCC2 (stereo not given),41.9,30% (active)
Cn1c(N)c(C(=O)COC(=O)C23CC4CC(CC(C4)C2)C3)c(=O)n(C)c1=O,11.6,6.55% (inactive)
CCOC(=O)C1=C(CSc2nccn2C)NC(=O)NC1c1ccc(OC)cc1 (stereo not given),5.26,17.1% (inactive)
COC(=O)c1sc(=S)n(-c2ccc(Cl)cc2)c1C,14.5,9.64% (inactive)
Cc1nnc(SCC(=O)NC(=O)NC2CCCC2)n1N,17.4,24.3% (inactive)
COc1ccc(NC(=O)COC(=O)Cn2c(C)nc3ccccc32)cc1OC,-9.52,-7.04% (inactive)
CN1CCN(C(=O)Cn2c(C(F)(F)F)nc3ccccc32)CC1,25,9.62% (inactive)
C=C(C)CSc1nnc(-c2ccc(C)cc2)n1N,10.3,-3.2% (inactive)
CN=C1SC(CC(=O)Nc2ccc(C(=O)O)cc2)C(=O)N1C (stereo not given),10.3,13.1% (inactive)
CCNC(=O)c1sccc1-n1cccc1,12.9,8.21% (inactive)
Cc1ccc(OCCCC(=O)Nc2ccc(N3CCOCC3)cc2)cc1,-14.3,12.7% (inactive)
O=C(CSCc1ccccc1)N1CCc2ccccc21,9.38,14.7% (inactive)
CC(=O)Nc1ccccc1OC(=O)N1CCOCC1,2.94,27.7% (inactive)
CS(=O)(=O)N1CCN(c2cccc(Cl)n2)CC1,18.9,-6.15% (inactive)
CC(C)(C)N1CC(c2nc3ccccc3n2Cc2ccc(F)cc2)CC1=O (stereo not given),20,5% (inactive)
CCC1CCCCN1CCCNC(=O)C1CCC(Cn2c(=O)[nH]c3ccccc3c2=O)CC1 (stereo not given),15.6,10% (inactive)
c1ccc(CSCCc2ccncc2)cc1,20,22.3% (inactive)
CC(c1ccco1)N(C(=O)COc1ccccc1[N+](=O)[O-])c1ccccn1 (stereo not given),-23.8,-11% (inactive)
Cc1ccc(C2C(C#N)C(C#N)N3CCCN23)cc1 (stereo not given),13,-7.5% (inactive)
CC1CCc2c(sc3nc4n(c(=O)c23)CCS4)C1 (stereo not given),15.4,36.9% (inactive)
Cc1cc(C)cc(NC(=O)C2CCN(c3nc(C)cc(C)n3)CC2)c1,-2.94,5.33% (inactive)
CCOC(=O)c1cc2c(ccn2C)n1CC(=O)N1CCC(C)CC1,4.55,-20.7% (inactive)
CC(C)C[C@@H](N)c1nnc(SCC(=O)c2ccc(Cl)cc2)o1,-4.76,-22.1% (inactive)
O=C(O)c1cc2ccccc2c(=O)s1,-9.52,17.3% (inactive)

# — PubChem BioAssay AID685 (PCMD, 2007)
